Data: ChEMBL document CHEMBL1136726, “Synthesis and characterization of iodine-123 labeled 2beta-carbomethoxy-3beta-(4'-((Z)-2-iodoethenyl)phenyl)nortropane. A ligand for in vivo imaging of serotonin transporters by single-photon-emission tomography” (J Med Chem, 2003)

Columns and labels:
[1] = test system: Rattus norvegicus; assay: Distribution of radioactivity in rat brain cerebellum 120 min after intravenous administration of iodine labeled compound; format: ADME, organism-based; settings: in vivo, 2 h
Outline: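 Male Sprague–Dawley rats (225–300 g) under ketamine received 10 µCi radioligand iv (tail vein) in 10% EtOH/saline. Hypothalamus, prefrontal cortex, striatum, pons and cerebellum were dissected, weighed and gamma-counted. % injected dose/g was taken from decay-corrected counts versus diluted dose. Mean ± SE and range, n=5 (5, 30 min) or 4 (60, 120 min).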

[2] = test system: Rattus norvegicus; assay: Distribution of radioactivity in rat brain striatum 60 min after intravenous administration of iodine labeled compound; format: ADME, organism-based; settings: in vivo, 1 h
Outline: (§1)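 Male Sprague–Dawley rats (225–300 g) under ketamine anaesthesia were given [123I]ZIENT (10 μCi) in 0.2 mL 10% EtOH/0.9% NaCl into the tail vein, with a saline flush. Hypothalamus, prefrontal cortex, striatum, pons and cerebellum were dissected and gamma-counted. % injected dose/g came from decay-corrected counts against the diluted injected dose, and region/cerebellum ratios were taken from these. Mean ± SE, n=4–5.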

[3] = test system: Rattus norvegicus; assay: Distribution of radioactivity in rat kidney 5 min after intravenous administration of iodine labeled compound; format: ADME, organism-based; settings: in vivo
Outline: (§2)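 Tail-vein injection of [123I]ZIENT (10 μCi in 0.2 mL 10% EtOH/0.9% NaCl, then 0.4 mL saline flush) into ketamine-anaesthetised male Sprague–Dawley rats (225–300 g). Animals were killed by cardiac excision at set times. Organs were excised, rinsed, blotted, weighed and gamma-counted. % dose/g was calculated against diluted aliquots of injectate. Mean ± SE, n=4–5.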

[4] = test system: Rattus norvegicus; assay: Distribution of radioactivity in rat brain region striatum 60 min after intravenous administration of iodine labeled compound in absence of blocker in study 1; format: ADME, organism-based; settings: in vivo, 1 h
Outline: (§3)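 Male Sprague–Dawley rats (250–300 g), ketamine-anaesthetised, received [123I]ZIENT (10 μCi) in 0.2 mL 10% ethanol/0.9% NaCl via the tail vein. […] Rats were killed at 60 min with pentobarbital, brain regions dissected and gamma-counted. Values are % dose/g from decay-corrected, background-subtracted counts against the diluted injected dose.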

[5] = test system: Rattus norvegicus; assay: Distribution of radioactivity in rat kidney 60 min after intravenous administration of iodine labeled compound; format: ADME, organism-based; settings: in vivo, 1 h; outline: as §2
[6] = test system: Rattus norvegicus; assay: Distribution of radioactivity in rat heart 5 min after intravenous administration of iodine labeled compound; format: ADME, organism-based; settings: in vivo; outline: as §2
[7] = test system: Rattus norvegicus; assay: Distribution of radioactivity in rat liver 5 min after intravenous administration of iodine labeled compound; format: ADME, organism-based; settings: in vivo; outline: as §2
[8] = test system: Rattus norvegicus; assay: Distribution of radioactivity in rat testis 30 min after intravenous administration of iodine labeled compound; format: ADME, organism-based; settings: in vivo, 0.5 h; outline: as §2
[9] = test system: Rattus norvegicus; assay: Distribution of radioactivity in rat heart 120 min after intravenous administration of iodine labeled compound; format: ADME, organism-based; settings: in vivo, 2 h; outline: as §2
[10] = test system: Rattus norvegicus; assay: Ratio of distribution of radioactivity in rat brain region prefrontal cortex and cerebellum 60 min after intravenous administration of iodine labeled compound in presence of fluvoxamine blocker in study 1; format: ADME, organism-based; settings: in vivo, 1 h
[11] = test system: Rattus norvegicus; assay: Distribution of radioactivity in rat brain region striatum 60 min after intravenous administration of iodine labeled compound in presence of reboxetine blocker in study 2; format: ADME, organism-based; settings: in vivo, 1 h; outline: as §3
[12] = test system: Rattus norvegicus; assay: Distribution of radioactivity in rat thyroid 60 min after intravenous administration of iodine labeled compound; format: ADME, organism-based, Thyroid gland; settings: in vivo, 1 h; outline: as §2
[13] = test system: Rattus norvegicus; assay: Ratio of distribution of radioactivity in rat brain region prefrontal cortex and cerebellum 60 min after intravenous administration of iodine labeled compound in presence of RTI-113 blocker in study 1; format: ADME, organism-based; settings: in vivo, 1 h
[14] = test system: Rattus norvegicus; assay: Ratio of distribution of radioactivity in rat brain hypothalamus and cerebellum 120 min after intravenous administration of iodine labeled compound; format: ADME, organism-based; settings: in vivo, 2 h; outline: as §1
[15] = target: Sodium-dependent dopamine transporter (Homo sapiens, UniProt Q01959); assay: In vitro competitive binding versus [N-methyl-3H]WIN-35428 in murine kidney cells transfected with cDNA for human dopamine transporter (DAT); format: cell-based
Sequence of Sodium-dependent dopamine transporter (Q01959 whole entry): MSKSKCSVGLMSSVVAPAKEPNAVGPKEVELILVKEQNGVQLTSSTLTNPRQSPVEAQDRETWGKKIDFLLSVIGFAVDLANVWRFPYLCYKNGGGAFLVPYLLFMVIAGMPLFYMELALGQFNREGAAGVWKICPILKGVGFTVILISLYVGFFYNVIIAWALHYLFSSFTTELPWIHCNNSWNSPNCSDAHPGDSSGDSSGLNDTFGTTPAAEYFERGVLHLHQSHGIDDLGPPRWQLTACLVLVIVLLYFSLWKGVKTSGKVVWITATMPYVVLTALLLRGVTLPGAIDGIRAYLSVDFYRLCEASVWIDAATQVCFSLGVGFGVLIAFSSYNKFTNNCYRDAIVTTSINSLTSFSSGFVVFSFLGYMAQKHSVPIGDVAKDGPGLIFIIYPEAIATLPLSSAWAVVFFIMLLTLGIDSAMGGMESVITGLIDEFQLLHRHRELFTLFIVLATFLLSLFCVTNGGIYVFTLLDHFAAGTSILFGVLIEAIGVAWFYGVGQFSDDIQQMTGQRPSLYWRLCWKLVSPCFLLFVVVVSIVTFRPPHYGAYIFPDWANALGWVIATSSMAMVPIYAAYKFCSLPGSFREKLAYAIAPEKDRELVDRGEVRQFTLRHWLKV

[16] = test system: Rattus norvegicus; assay: Ratio of distribution of radioactivity in rat brain prefrontal cortex and cerebellum 30 min after intravenous administration of iodine labeled compound; format: ADME, organism-based; settings: in vivo, 0.5 h; outline: as §1
[17] = test system: Rattus norvegicus; assay: Distribution of radioactivity in rat blood 30 min after intravenous administration of iodine labeled compound; format: ADME, organism-based; settings: in vivo, 0.5 h
Outline: (§4)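 Male Sprague–Dawley rats (225–300 g) under ketamine received 10 µCi radioligand in 0.2 mL 10% EtOH/0.9% NaCl via tail vein, then a saline flush. Killed by cardiac excision at set times. Organs were excised, weighed and gamma-counted. % dose/g was taken against diluted injectate. Mean ± SE and range, n=4 (5 min) or 5 (30–120 min).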

[18] = test system: Rattus norvegicus; assay: Distribution of radioactivity in rat kidney 30 min after intravenous administration of iodine labeled compound; format: ADME, organism-based; settings: in vivo, 0.5 h; outline: as §2
[19] = test system: Rattus norvegicus; assay: Distribution of radioactivity in rat blood 60 min after intravenous administration of iodine labeled compound; format: ADME, organism-based; settings: in vivo, 1 h; outline: as §4
[20] = test system: Rattus norvegicus; assay: Distribution of radioactivity in rat brain region prefrontal cortex 60 min after intravenous administration of iodine labeled compound in presence of reboxetine blocker in study 2; format: ADME, organism-based; settings: in vivo, 1 h
Outline: (§5)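 Male Sprague–Dawley rats (250–300 g), ketamine-anesthetized. Blocker (2 mg/kg) or none was given iv 15 min before tail-vein radioligand (10 µCi in 0.2 mL 10% EtOH/saline). Rats were killed at 60 min with im pentobarbital. Brain regions were dissected, weighed and gamma-counted. % dose/g was taken from decay-corrected, background-subtracted counts versus the injected dose.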

[21] = test system: Rattus norvegicus; assay: Distribution of radioactivity in rat brain 30 min after intravenous administration of iodine labeled compound; format: ADME, organism-based; settings: in vivo, 0.5 h
[22] = test system: Rattus norvegicus; assay: Distribution of radioactivity in rat brain region frontal cortex 60 min after intravenous administration of iodine labeled compound in absence of blocker in study 2; format: ADME, organism-based; settings: in vivo, 1 h; outline: as §5
[23] = test system: Rattus norvegicus; assay: Ratio of distribution of radioactivity in rat brain region hypothalamus and cerebellum 60 min after intravenous administration of iodine labeled compound in presence of fluvoxamine blocker in study 1; format: ADME, organism-based; settings: in vivo, 1 h
[24] = test system: Rattus norvegicus; assay: Distribution of radioactivity in rat brain region prefrontal cortex 60 min after intravenous administration of iodine labeled compound in presence of fluvoxamine blocker in study 1; format: ADME, organism-based; settings: in vivo, 1 h; outline: as §5
[25] = test system: Rattus norvegicus; assay: Ratio of distribution of radioactivity in rat brain region pons and cerebellum 60 min after intravenous administration of iodine labeled compound in presence of reboxetine blocker in study 2; format: ADME, organism-based; settings: in vivo, 1 h
[26] = test system: Rattus norvegicus; assay: Distribution of radioactivity in rat brain region frontal cortex 60 min after intravenous administration of iodine labeled compound in presence of RTI-113 blocker in study 1; format: ADME, organism-based; settings: in vivo, 1 h; outline: as §5
[27] = test system: Rattus norvegicus; assay: Distribution of radioactivity in rat brain region pons 60 min after intravenous administration of iodine labeled compound in absence of blocker in study 1; format: ADME, organism-based; settings: in vivo, 1 h; outline: as §5
[28] = test system: Rattus norvegicus; assay: Ratio of distribution of radioactivity in rat brain region hypothalamus and cerebellum 60 min after intravenous administration of iodine labeled compound in absence of blocker in study 1; format: ADME, organism-based; settings: in vivo, 1 h
[29] = test system: Rattus norvegicus; assay: Distribution of radioactivity in rat brain region prefrontal cortex 60 min after intravenous administration of iodine labeled compound in absence of blocker in study 1; format: ADME, organism-based; settings: in vivo, 1 h; outline: as §5
[30] = test system: Rattus norvegicus; assay: Ratio of distribution of radioactivity in rat brain striatum and cerebellum 60 min after intravenous administration of iodine labeled compound; format: ADME, organism-based; settings: in vivo, 1 h
Outline: (§6)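 Male Sprague–Dawley rats (225–300 g), ketamine anesthesia, injected via tail vein with [123I]ZIENT (10 μCi in 0.2 mL 10% EtOH/0.9% NaCl, 0.4 mL saline flush). Killed at 5, 30, 60 or 120 min. Striatum and cerebellum dissected, weighed, γ-counted. Decay-corrected %injected dose/g taken against diluted injectate. Ratio is striatum over cerebellum. Four or five rats per time point, mean ± standard error.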

[31] = test system: Rattus norvegicus; assay: Ratio of distribution of radioactivity in rat brain striatum and cerebellum 5 min after intravenous administration of iodine labeled compound; format: ADME, organism-based; settings: in vivo; outline: as §6

SMILES: COC(=O)[C@@H]1C2CCC(C[C@@H]1c1ccc(/C=C\I)cc1)N2 (stereo partly specified)
- Distribution (dose/g) [1]: 0.12%
- Distribution (dose/g) [2]: 0.68%
- Distribution (dose/g) [3]: 1.13%
- Distribution (dose/g) [4]: 0.76%
- Distribution (dose/g) [5]: 0.34%
- Distribution (dose/g) [6]: 0.81%
- Distribution (dose/g) [7]: 0.38%
- Distribution (dose/g) [8]: 0.34%
- Distribution (dose/g) [9]: 0.22%
- Distribution (dose/g) [10]: 1.65%
- Distribution (dose/g) [11]: 0.66%
- Distribution (dose/g) [12]: 0.8%
- Distribution (dose/g) [13]: 3.12%
- Distribution (dose/g) [14]: 4.92%
- Ki [15]: 3.47 nM
- Distribution (dose/g) [16]: 2.56%
- Distribution (dose/g) [17]: 0.4%
- Distribution (dose/g) [18]: 0.49%
- Distribution (dose/g) [19]: 0.37%
- Distribution (dose/g) [20]: 0.69%
- Distribution (dose/g) [21]: 0.74%
- Distribution (dose/g) [22]: 0.59%
- Distribution (dose/g) [23]: 1.82%
- Distribution (dose/g) [24]: 0.28%
- Distribution (dose/g) [25]: 2.35%
- Distribution (dose/g) [26]: 0.66%
- Distribution (dose/g) [27]: 0.62%
- Distribution (dose/g) [28]: 3.83%
- Distribution (dose/g) [29]: 0.93%
- Distribution (dose/g) [30]: 2.72%
- Distribution (dose/g) [31]: 1.21%
